# SENP8 block-1 = blocks the human protease SENP8. Q96LD8. purified SENP8, Z-RLRGG-aminoluciferin cleavage, luminescence. inhibition, % at 10 µM. 330,000 tested, 1.2% active. AID 2540; in the data active = inhibition above about 50%
# Target sequence (Q96LD8 whole entry, looked up): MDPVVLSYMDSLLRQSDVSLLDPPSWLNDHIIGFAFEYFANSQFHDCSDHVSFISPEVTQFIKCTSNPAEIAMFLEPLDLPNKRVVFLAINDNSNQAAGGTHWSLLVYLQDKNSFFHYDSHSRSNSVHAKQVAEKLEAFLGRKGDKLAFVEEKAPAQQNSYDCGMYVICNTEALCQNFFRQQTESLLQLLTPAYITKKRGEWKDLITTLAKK
# SENP8 block-2 = SENP8 (human) protease inhibition; inhibition, % at 20 µM; 360,000 tested, 0.64% active; AID 602440; recombinant SENP8, Nedd8 substrate fluorescence; in the data active = inhibition mostly above about 40%, no sharp cut-off; inactive = mostly below about 27%
# SENP7 block = blocks the human protease SENP7; recombinant SENP7, Z-RLRGG-aminoluciferin luminescence, 40 min; inhibition, % at 5 µM; AID 434973; Q9BQF6; 330,000 tested, 1.5% active;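 active = inhibition above about 50% at the single test dose, limit read from the data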;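 also: plate controls were DMSO with enzyme for no effect and no enzyme buffer wells for full effect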
# SENP1 FRET inh = SENP1 (human) catalytic domain inhibition | Q9P0U3 | recombinant SENP1 catalytic domain, CyPet-SUMO1-YPet FRET cleavage | inhibition, % at 10 µM | 360,000 tested, 0.21% active;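 active = inhibition at least 30% at 10 µM, raw YFP signal under a set limit, fluorescence ratio 0.5 to 1.5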;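 also: 0% = enzyme with DMSO and 100% = no enzyme wells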
# Target sequence (Q9P0U3 419-644 limits assumed): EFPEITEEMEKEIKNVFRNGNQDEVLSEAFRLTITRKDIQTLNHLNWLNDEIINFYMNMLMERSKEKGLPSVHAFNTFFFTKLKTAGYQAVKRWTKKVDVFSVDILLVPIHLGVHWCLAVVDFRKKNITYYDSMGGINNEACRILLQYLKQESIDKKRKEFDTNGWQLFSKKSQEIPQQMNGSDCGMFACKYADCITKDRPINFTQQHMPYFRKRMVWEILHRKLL
#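 Material – human SENP1 catalytic domain · Input – SENP1 enzyme, 20 pM final · Compound dosing – single concentration of 10 µM compound, 0.5% DMSO final · Timing – enzyme reaction for 50 min at room temperature, dark · Measured by – FRET fluorescence in CFP and YFP emission channels · Control set – no-enzyme wells low, DMSO-plus-enzyme wells high control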
# SENP6 block = SENP6 protease inhibition; inhibition, % at 10 µM; Recombinant SENP6 catalytic domain, aminoluciferin luminescence; AID 2599; 330,000 tested, 1.8% active; Q9GZR1;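 active = inhibition above about 50% at the single tested dose, limit read from the data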;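 also: plate controls were DMSO wells with enzyme for no effect and DMSO wells lacking enzyme for full effect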
# UCH37 inh = human UCH37 deubiquitinating enzyme inhibition | Q9Y5K5 | purified proteasome/UCH37, Ub-AMC cleavage fluorescence | inhibition, % (concentration not given with the values) | 330,000 tested, 0.33% active | AID 588478;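 active = mean inhibition over replicate wells above about 20%, limit read from the data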;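 also: 0% = compound-free wells with enzyme and 100% = wells lacking proteasome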
#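 Material: Human UCH37 enzyme supplied as purified proteasome complex | Schedule: 30 min compound-proteasome preincubation then 25 min substrate reaction, room temperature | Detection: AMC fluorescence from Ub-AMC cleavage, excitation 355 nm, emission 460 nm | Benchmarks: Wells without proteasome as full block, compound-free enzyme plus substrate as uninhibited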
# SENP8 inh conf = confirmation of human SENP8 protease inhibitors; shares compounds with SENP8 block-2; inhibition, % at 25 µM; 1,400 tested, 15% active; purified SENP8, Nedd8-AMC/pro-Nedd8 cleavage fluorescence, 30 min; AID 624319; in the data active = inhibition mostly above about 39%, no sharp cut-off; inactive = mostly below about 34%
# SENP1 inh conf = SENP1 (human) inhibition, single concentration confirmation; shares compounds with SENP1 FRET inh; recombinant SENP1, CyPet-SUMO1-YPet FRET cleavage; inhibition, % at 10 µM; 520 tested, 34% active; AID 651678; in the data active = inhibition mostly above about 35%, no sharp cut-off; inactive = mostly below about 32%;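 also: 0% = enzyme with DMSO and 100% = no enzyme control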
# SENP1 kin conf = SENP1 (human) inhibition, kinetic confirmation; AID 651690; inhibition, % at 10 µM; 520 tested, 26% active; shares compounds with SENP1 FRET inh; recombinant SENP1, CyPet-SUMO1-YPet FRET kinetic cleavage; in the data active = inhibition mostly above about 32%, no sharp cut-off; inactive = mostly below about 29%;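 also: 0% = DMSO with enzyme and 100% = no enzyme substrate only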
# * hit, by the source's call; i = inactive; · = no result shown. A selection: hits, their analogues and other compounds. The true share with any hit is near 2.6%.
SMILES,SENP8 block-1,SENP8 block-2,SENP7 block,SENP1 FRET inh,SENP6 block,UCH37 inh,SENP8 inh conf,others
O=[N+]([O-])c1ccc(N2CCNCC2)cc1N1CCCCCC1,-4,48*,-1,2,-11,12,13,
CN1CCN(c2ccc([N+](=O)[O-])c3cccnc23)CC1,5,28,3,1,11,3,·,
C[C@]12C[C@H](O)[C@@H](O)C[C@@H]1CC[C@@H]1[C@@H]2CC[C@]2(C)C(=O)CC[C@@H]12,·,49*,·,2,·,·,6,
C=CCN1C(=O)/C(=C/c2ccc(N3CCOCC3)o2)C(=O)NC1=S,-1,10,4,40*,-1,11,·,SENP1 inh conf=31;SENP1 kin conf=24
COc1ccc(OC)c(-n2c(O)c(/C=C3\C(C)=Nc4ccccc43)c(=O)[nH]c2=O)c1,-2,11,-6,82*,-21,3,·,SENP1 inh conf=10;SENP1 kin conf=12
CN1C[C@H](CO)C=C2c3cccc4[nH]cc(c34)C[C@H]21,10,-186,30,20,45,-208,·,
CC(C)[C@H](NC(=O)N1C[C@H]2C[C@@H](C1)c1cccc(=O)n1C2)C(=O)Nc1ccccc1F,-1,47*,-3,1,-8,2,13,
CC(C)CCOC(=O)c1c(N)n(CC2CCCO2)c2nc3ccccc3nc12 (stereo not drawn),-1,i,9,-93,7,-446,·,
COC(=O)C1=Nc2ccccc2/C1=C\c1c(O)n(C)c(=O)n(C)c1=O,8,-11,-1,-16,-13,3,·,
O=C1NC(=O)N(c2ccc(F)cc2)C(=O)/C1=C/c1ccc(N2CCOCC2)cc1,2,1,4,-7,-4,2,·,
COC1=CC(=O)OC(CCc2ccc3c(c2)OCO3)C1 (stereo not drawn),·,40*,·,-1,·,·,-2,
CC(=O)O[C@@]12CO[C@@H]1C[C@H](O)[C@@]1(C)C(=O)[C@H](O)C3=C(C)[C@@H](O)C[C@@](O)([C@@H](OC(=O)c4ccccc4)C12)C3(C)C (stereo partly drawn),2,58*,-2,0,3,2,20,
COc1ccccc1N1CCN(Cc2ccccc2Cl)CC1,-2,-11,-3,35*,-3,4,·,SENP1 inh conf=-4;SENP1 kin conf=2
CC(C)COC(=O)c1ccccc1C(=O)OCC(C)C,-2,48*,1,1,-16,1,8,
Cn1c(O)c(/C=C2\C=Nc3ccccc32)c(=O)n(C)c1=O,1,10,4,54*,-11,2,·,SENP1 inh conf=4;SENP1 kin conf=8
C[C@H]1CCCC=CC2C[C@H](O)CC2[C@H](O)C=CC(=O)O1 (stereo partly drawn),·,·,·,·,·,0,·,
COc1ccc(/C=C2\C(=NO)C3CCN2CC3)cc1,·,·,·,·,·,2,·,
NC(=N[N+](=O)[O-])N1CCN(C(=O)OC2CCCC2)CC1,·,·,·,·,·,1,·,
CCOC(=O)c1c(N=CC2C(=O)NC(=S)NC2=O)sc2c1CCC2,·,·,·,·,·,4,·,
C[C@]12CCC3[C@@H](CC[C@H]4C[C@@H](O)CC[C@]34C)C1CCC2=O (stereo partly drawn),4,13,1,0,10,-4,·,
Cc1cc(C)c(Cn2c(C(=O)O)c(C=O)c3ccccc32)c(C)c1,1,-5,8,97*,0,5,·,SENP1 inh conf=77*;SENP1 kin conf=51*
COc1ccc(CC2c3cc(OC)c(OC)cc3CCN2C)cc1O (stereo not drawn),-6,-95,-2,-22,-23,3,·,
Nc1ccc(C(=O)NN=C2CN3CCC2CC3)cc1,·,·,·,·,·,3,·,
CCOc1ccc2nc(N=Nc3c(O)[nH]c(=S)[nH]c3=O)sc2c1,6,40*,6,-4,13,·,2,
Nc1c(C(=O)OC2CCCCC2)c2nc3ccccc3nc2n1CC1CCCO1 (stereo not drawn),5,-281,7,-116,17,-335,·,

# Bioassay records: PubChem, several laboratories
